Assay results: PMC6467756 (Journal of medicinal chemistry, 2019)
“Also recorded” adds a separate entry of the source. Read-outs that look alike come from different tables or passages of the source.

Experiments:
[1] = molecular target: T1, Recombinant human glyoxalase I (GLO1) (Homo sapiens, UniProt Q04760); assay: Human Glyoxalase 1 enzyme assay; assay type: biochemical; conditions: for GLO1 inhibition compared with 8-MSQ, in words: SAR statement
T1 sequence (Q04760 2-184 limits assumed): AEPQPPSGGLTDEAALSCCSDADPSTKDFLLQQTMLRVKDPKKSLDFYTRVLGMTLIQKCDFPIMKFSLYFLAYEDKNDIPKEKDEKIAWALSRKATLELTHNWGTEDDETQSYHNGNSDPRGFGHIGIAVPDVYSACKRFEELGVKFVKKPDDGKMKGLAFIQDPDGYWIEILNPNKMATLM
How it was run: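 Recombinant human GLO1 (40 ng) was preincubated 15–20 min with test compound in 100 mM sodium phosphate, pH 7.0. Substrate was GSH and methylglyoxal (each from 100 mM stock) mixed in buffer and left 20 min at room temperature to form hemithioacetal, then added. DMSO ≤5% final. A240 read every minute for 8 min. Rates were normalized to the uninhibited control (100%) after no-enzyme background subtraction. IC50s were benchmarked against a reference N-hydroxypyridone inhibitor. Library screens used 200 and 50 µM fragment, with a >50% inhibition hit threshold.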

human GLO1 = conditions: cited from earlier work
mice = assay: Observational assessment of toxicity after i.p. dosing; assay type: in vivo
FVB/NJ mice [2] = assay: Forced swim test; assay type: in vivo; conditions: 12.5 mg/kg i.p., 120 min before test, p=0.041
FVB/NJ mice [3] = assay: Open field test; assay type: in vivo; conditions: 12.5 mg/kg i.p., 90 min after injection, 30 min test
How it was run: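 Male and female FVB/NJ mice, 108–148 days old, tested in the light phase, were given 12.5 mg/kg i.p. or vehicle ([…]). After 90 min in the home cage, each was placed centrally in a 43×43×33 cm chamber under dim light inside a sound- and light-attenuating box for 30 min of free exploration. An infrared beam grid tracked distance traveled.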

MG levels in brain = assay: Brain methylglyoxal; assay type: in vivo; conditions: for MG per mg brain tissue: mice, 30-240 min post-dose, vehicle 1.1 ± 0.3
How it was run: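 Separate mouse cohort dosed i.p. at 12.5 or 25 mg/kg. Brains collected at 30, 60, 120 and 240 min post-dose, n=3 per time point. Under isoflurane, mice were perfused transcardially with PBS, then brains were weighed, flash-frozen and stored at −80 °C. Tissue was minced, extracted with acetonitrile, bead-homogenized, centrifuged and filtered (2 µm). MG was quantified by LC-MS/MS against an 11-point 5–5000 ng/mL curve spiked into blank brain, expressed per mg wet tissue.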

N#Cc1ccccc1S(=O)(=O)Nc1cccc2cccnc12 [Compound 20, 2-Cyano-N-(quinolin-8-yl)benzenesulfonamide]
GLO1 inhibition compared with 8-MSQ, in words [1]: not tolerated

O=c1cc(-c2ccccc2)cc(-c2ccccc2)n1O [Chugai-1, 1-hydroxy-4,6-diphenylpyridin-2(1H)-one, reference compound]
IC50 [1]: 1900 ± 200 nM
IC50 (human GLO1; value reported in the original literature report): 1190 nM

CS(=O)(=O)Nc1ccc(N2CCCCC2)c2cccnc12 [Compound 45, N-(5-(Piperidin-1-yl)quinolin-8-yl)methanesulfonamide]
GLO1 inhibition compared with 8-MSQ, in words [1]: not well tolerated

CS(=O)(=O)Nc1cccc2cccnc12 [Compound 8-MSQ, N-(Quinolin-8-yl)methanesulfonamide]
inhibition in second MBP library screening ([1]; fragment concentration 50 μM): essentially complete inhibition

Cc1ccc2cccc(NS(=O)(=O)c3ccccc3)c2n1 [Compound 9, N-(2-Methylquinolin-8-yl)benzenesulfonamide]
GLO1 inhibition compared with 8-MSQ, in words [1]: slight increase in inhibition

COCCCn1ccc2cc(-c3cc(-c4ccccc4)cc(=O)n3O)cnc21 [Chugai-3d]
IC50 (human GLO1; reported by Chugai Pharmaceuticals): 11 nM

O=S(=O)(Nc1cccc2cccnc12)c1ccccc1 [Compound 8, N-(Quinolin-8-yl)benzenesulfonamide]
improvement in inhibition relative to 8-MSQ ([1]; ratio of IC50 values vs 8-MSQ): 2 fold

CS(=O)(=O)Nc1ccc(-c2ccncc2)c2cccnc12 [Compound 38, N-(5-(Pyridin-4-yl)quinolin-8-yl)methanesulfonamide]
GLO1 inhibition compared with 8-MSQ, in words [1]: not well tolerated

COc1cc(CCc2cc(NS(=O)(=O)c3ccccn3)c3ncccc3c2)cc(OC)c1 [Compound 60, N-(6-(3,5-Dimethoxyphenethyl)quinolin-8-yl)pyridine-2-sulfonamide]
observational assessment of toxicity (mice; doses up to 100 mg/kg i.p.): no adverse responses
immobility in the FST vs vehicle (FVB/NJ mice [2]): reduction in percent immobility; also recorded: significant decrease in the time spent immobile; also recorded: reduced immobility
locomotor activity in open field vs vehicle (FVB/NJ mice [3]): no effect
increase of MG levels in brain vs vehicle-treated mice (MG levels in brain; 12.5 mg/kg i.p., between 30 and 240 min post-dose): approximately 11 fold
MG per mg brain tissue (MG levels in brain; 12.5 mg/kg i.p.): 11.8±4.1 ng/mg of brain tissue
MG per mg brain tissue (MG levels in brain; 25 mg/kg i.p.): 14.1±3.1 ng/mg of brain tissue
increase in brain MG levels compared to vehicle-treated mice (MG levels in brain; summary statement in discussion): > 10 fold

Cc1ccc2cccc(NS(C)(=O)=O)c2n1 [Compound 7, N-(2-Methylquinolin-8-yl)methanesulfonamide]
loss of affinity compared to 8-MSQ ([1]; ratio of IC50 values vs 8-MSQ): ~ 2 fold

O=S(=O)(Nc1ccc(-c2ccc(Cl)cc2)c2cccnc12)c1ccccn1 [Compound 48, N-(5-(4-Chlorophenyl)quinolin-8-yl)pyridine-2-sulfonamide]
observed toxicity (mice; i.p. doses of 50 mg/kg and higher): visibly toxic

O=S(=O)(Nc1cccc2cccnc12)c1ccccn1 [Compound 23, N-(Quinolin-8-yl)pyridine-2-sulfonamide]
improvement in inhibition relative to 8-MSQ ([1]; ratio of IC50 values vs 8-MSQ): ~ 14 fold

CS(=O)(=O)Nc1ccc(-c2cncnc2)c2cccnc12 [Compound 39, N-(5-(Pyrimidin-5-yl)quinolin-8-yl)methanesulfonamide]
GLO1 inhibition compared with 8-MSQ, in words [1]: not well tolerated

COc1ccccc1S(=O)(=O)Nc1cccc2cccnc12 [Compound 17, 2-Methoxy-N-(quinolin-8-yl)benzenesulfonamide]
GLO1 inhibition compared with 8-MSQ, in words [1]: not tolerated

CS(=O)(=O)Nc1ccc(N2CCOCC2)c2cccnc12 [Compound 46, N-(5-Morpholinoquinolin-8-yl)methanesulfonamide]
GLO1 inhibition compared with 8-MSQ, in words [1]: not well tolerated
